Series [1] is described as follows: Half life in rat brain homogenate by RP-HPLC analysis. The format is ADME, tissue-based. In outline:
(§1)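 Peptides are incubated at 37 °C with rat brain homogenate as the protease source. Samples taken at 0, 7.5, 15, 22.5, 30 and 60 min are analysed by RP-HPLC to derive the degradation rate constant k and the half-life. Three independent experiments in duplicate; mean ± SEM.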

The subject of series [2] is Mus musculus. The series can be described thus: Antinociceptive activity in mouse assessed as inhibition of EM-2-induced jumping at 1 ug, icv by hot-plate test. It is filed as functional, organism-based. Background: In hot-plate and tail-flick tests a longer latency is read as antinociception.
For series [3], the species on record is Rattus norvegicus. The series can be described thus: Selectivity ratio of IC50 for KOR in guinea pig brain membranes to IC50 for MOR in rat brain membranes. It is filed as cell membranes. In outline:
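Ratio of the KOR IC50, from displacement of [³H]nor-BNI in guinea pig brain membranes, to the MOR IC50, from displacement of [³H]DAMGO in rat brain membranes. Three independent experiments in duplicate.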

For series [4], the system named is Mus musculus. As to the kind of experiment: Antinociceptive activity in mouse assessed as inhibition of EM-2-induced jumping at 3 ug, icv co-administered with naltrindole by hot-plate test. It is filed as functional, organism-based. In outline: (§2)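 Hot-plate jumping latency in mice given the peptide at 3 µg/animal icv together with β-FNA (1 µg/animal), naltrindole (1 µg/animal) or nor-BNI (5 µg/animal, per the figure legend). Result is expressed as %MPE with a 240 s cut-off; 10 mice per group; one-way ANOVA with Student–Newman–Keuls.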

Series [5] deals with Mus musculus. As to the kind of experiment: Antinociceptive activity in mouse assessed as inhibition of EM-2-induced jumping at 3 ug, icv co-administered with beta-funaltrexamine by hot-plate test. It is filed as functional, organism-based. The method, boiled down:
as §2

The subject of series [6] is Mus musculus. As to the kind of experiment: Antinociceptive activity in mouse assessed as inhibition of EM-2-induced jumping at 3 ug, icv co-administered with nor-binaltorphimine by hot-plate test. The format is functional, organism-based. In outline: as §2
Series [7] has as its system Mus musculus. The series can be described thus: Antidepressant activity in mouse assessed as reduction in immobility time at 3 ug, icv co-administered with beta-funaltrexamine measured 10 mins post-dose by forced swim test. It is filed as functional, organism-based. In outline: (§3)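 Forced swim test in mice with the peptide at 3 µg/animal icv, co-injected with β-FNA (1 µg/animal), naltrindole (1 µg/animal) or nor-BNI (5 µg/animal). Swim starts 10 min after injection; 6-min session in water at 22 ± 1 °C; automated scoring of total immobility; 10 mice per group.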

The species entered for series [8] is Rattus norvegicus. The series can be described thus: Selectivity ratio of IC50 for DOR in rat brain membranes to IC50 for MOR in rat brain membranes. The format is cell membranes. The method, boiled down:
(§4)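 Competitive binding on rat brain membranes: displacement of [³H]DAMGO (MOR) or [³H][Ile5,6]deltorphin-2 (DOR), reported as IC50. Three independent experiments, each run in duplicate, given as mean ± SEM. The DOR/MOR ratio is calculated from these IC50 values.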

Series [9] has as its system Mus musculus. As to the kind of experiment: Antidepressant activity in mouse assessed as reduction in immobility time at 3 ug, icv measured 10 mins post-dose by tail suspension test. It is filed as functional, organism-based. The method, boiled down: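 Tail suspension: mice held 20 min beforehand in small individual cages. Ten minutes after an icv injection of vehicle or peptide (3 µg/animal), each mouse is suspended by the tail with adhesive tape and immobility is recorded. 10 mice per group.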

Series [10] has as its target Kappa-type opioid receptor (Cavia porcellus, UniProt P41144). As to the kind of experiment: Displacement of [3H]nor-BNI from KOR in guinea pig brain membranes. It is filed as cell membranes, Membrane.
The target of series [11] is Mu-type opioid receptor (Rattus norvegicus, UniProt P33535). The series can be described thus: Displacement of [3H]DAMGO from MOR in rat brain membranes. The format is cell membranes, Membrane. The method, boiled down: as §4
In general terms: Displacement assays read how much labelled ligand stays bound in the presence of the test substance.

For series [12], the target named is Delta-type opioid receptor (Rattus norvegicus, UniProt P33533). The series can be described thus: Displacement of [3H](Ile5,6)deltorphin-2 from DOR in rat brain membranes. It is filed as cell membranes, Membrane. The method, boiled down: as §4
Series [13] has as its system Mus musculus. As to the kind of experiment: Antidepressant activity in mouse assessed as reduction in immobility time at 3 ug, icv co-administered with nor-binaltorphimine measured 10 mins post-dose by forced swim test. It is filed as functional, organism-based. In outline: as §3
For series [14], the system named is Mus musculus. The series can be described thus: Antinociceptive activity in icv dosed mouse assessed as inhibition of EM-2-induced jumping by hot-plate test. It is filed as functional, organism-based. The method, boiled down: (§5)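 Hot-plate test in mice. Peptides are dissolved in DMSO, diluted with saline and given icv into the left ventricle (0.1–10 µg/animal). The read-out is latency to jumping, expressed as %MPE = (test − control latency)/(cut-off − control latency) × 100, with a 240 s cut-off. 10 mice per group.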

In series [15] the test system is Mus musculus. The series can be described thus: Antidepressant activity in mouse assessed as reduction in immobility time at 3 ug, icv co-administered with naltrindole measured 10 mins post-dose by forced swim test. It is filed as functional, organism-based. The method, boiled down: as §3
Series [16] has as its system Mus musculus. The series can be described thus: Antidepressant activity in mouse assessed as reduction in immobility time at 3 to 10 ug, icv measured 10 mins post-dose by forced swim test. The format is functional, organism-based. The method, boiled down:
(§6)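 Mice given a vehicle or peptide icv, then 20 min before testing kept in small individual cages at 22 ± 1 °C. The test begins 10 min after injection: groups of four swim for 6 min in Plexiglas cylinders (14 cm internal diameter) holding water at 22 ± 1 °C to 12 cm depth. Total immobility is scored by an automated system. Dose range 0.3–10 µg/animal; 10 mice per group.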

Series [17] has as its system Mus musculus. The series can be described thus: Antidepressant-like activity in mouse assessed as horizontal locomotor activity at 3 ug, icv measured […] post-dose by locomotor activity assay. The settings on record: in vivo, icv_or_intrathecal, 20 min. The format is organism-based.
The subject of series [18] is Brain. The series can be described thus: Stability in rat brain homogenate assessed as degradation rate constant measured up to 60 mins by RP-HPLC analysis. It is filed as ADME, tissue-based. The settings on record: 1 h. The method, boiled down: as §1
Series [19] has as its system Mus musculus. The series can be described thus: Antidepressant activity in icv dosed mouse assessed as reduction in immobility time measured 10 mins post-dose by forced swim test. The format is functional, organism-based. The method, boiled down: as §6
The test system of series [20] is Mus musculus. As to the kind of experiment: Toxicity in mouse assessed as increase in immobility time at >3 ug, icv by forced swim test. The settings on record: in vivo, icv_or_intrathecal. The format is organism-based.
In series [21] the test system is Mus musculus. As to the kind of experiment: Toxicity in mouse assessed as mortality at >3 ug, icv. The format is organism-based. To be noted: in vivo, icv_or_intrathecal.
Series [22] deals with Mus musculus. As to the kind of experiment: Antidepressant activity in mouse assessed as reduction in immobility time at 3 ug, icv measured 10 mins post-dose by forced swim test. It is filed as functional, organism-based. The method, boiled down: as §6
The subject of series [23] is Mus musculus. As to the kind of experiment: Antinociceptive activity in mouse assessed as inhibition of EM-2-induced jumping at 3 ug, icv by hot-plate test. The format is functional, organism-based. The method, boiled down:
as §5

The record followed here is ChEMBL document CHEMBL3351959, “Antinociceptive and antidepressant-like action of endomorphin-2 analogs with proline surrogates in position 2” (Bioorg Med Chem, 2014).

Structures are written as SMILES. Calls of active or inactive are those of the source.

Chain of Delta-type opioid receptor (P33533 whole entry): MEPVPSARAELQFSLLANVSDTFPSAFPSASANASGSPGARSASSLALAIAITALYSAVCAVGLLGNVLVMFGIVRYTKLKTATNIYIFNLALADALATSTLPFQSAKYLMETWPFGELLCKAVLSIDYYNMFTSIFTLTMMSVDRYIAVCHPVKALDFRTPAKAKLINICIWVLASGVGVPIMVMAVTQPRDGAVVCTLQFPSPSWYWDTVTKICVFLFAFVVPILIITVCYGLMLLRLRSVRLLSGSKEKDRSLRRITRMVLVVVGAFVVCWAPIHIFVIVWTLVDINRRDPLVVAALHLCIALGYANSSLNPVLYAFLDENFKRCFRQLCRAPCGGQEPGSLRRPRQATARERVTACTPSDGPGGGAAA
Chain of Kappa-type opioid receptor (P41144 whole entry): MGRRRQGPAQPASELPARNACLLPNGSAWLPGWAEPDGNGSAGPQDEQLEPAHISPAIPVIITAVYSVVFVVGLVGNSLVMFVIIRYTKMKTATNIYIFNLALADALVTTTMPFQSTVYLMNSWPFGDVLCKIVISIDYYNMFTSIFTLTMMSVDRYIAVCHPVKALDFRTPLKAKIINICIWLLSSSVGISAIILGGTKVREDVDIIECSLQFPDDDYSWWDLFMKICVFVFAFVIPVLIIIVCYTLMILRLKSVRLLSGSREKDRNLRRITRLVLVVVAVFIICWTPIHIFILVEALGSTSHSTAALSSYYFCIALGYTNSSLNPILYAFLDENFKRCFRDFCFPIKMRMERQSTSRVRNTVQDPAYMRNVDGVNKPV
Chain of Mu-type opioid receptor (P33535 whole entry): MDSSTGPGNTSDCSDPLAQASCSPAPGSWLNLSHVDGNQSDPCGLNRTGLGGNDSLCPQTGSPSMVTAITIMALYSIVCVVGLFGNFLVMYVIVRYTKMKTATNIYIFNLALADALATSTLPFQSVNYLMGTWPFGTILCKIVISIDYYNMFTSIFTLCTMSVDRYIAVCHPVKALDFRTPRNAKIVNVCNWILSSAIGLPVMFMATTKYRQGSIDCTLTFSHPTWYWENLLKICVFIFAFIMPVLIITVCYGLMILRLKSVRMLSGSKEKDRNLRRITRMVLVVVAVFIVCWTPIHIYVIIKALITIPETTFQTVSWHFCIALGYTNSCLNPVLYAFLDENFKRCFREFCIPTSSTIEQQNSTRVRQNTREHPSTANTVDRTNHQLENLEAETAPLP

What is called half-life is the time in which the quantity being followed falls by half. Lower therefore signals rapid decline. Consider `NC(=O)[C@H](Cc1ccccc1)NC(=O)[C@H](Cc1ccccc1)NC(=O)[C@@H]1CCCN1C(=O)[C@@H](N)Cc1ccc(O)cc1` [ENDOMORPHIN 2], for which the half-life in [1] was determined as 6 min.
Take `Oc1ccc2c3c1O[C@H]1c4[nH]c5c(c4C[C@@]4(O)[C@@H](C2)N(CC2CC2)CC[C@]314)C[C@@]1(O)[C@H]2Cc3ccc(O)c4c3[C@@]1(CCN2CC1CC1)[C@H]5O4`: the inhibition result in series [2] is “inactive”.
The same measure, in the same setting: then `Oc1ccc2c3c1O[C@H]1c4[nH]c5ccccc5c4C[C@@]4(O)[C@@H](C2)N(CC2CC2)CC[C@]314`, with “inactive”.
As a reminder, the IC50 is the midpoint of a concentration-inhibition curve. Read a low IC50 as higher potency. Regarding `NC(=O)[C@H](Cc1ccccc1)NC(=O)[C@H](Cc1ccccc1)NC(=O)[C@H]1CN(C(=O)[C@@H](N)Cc2ccc(O)cc2)C[C@@H]1c1ccccc1` (mixture of isomers), the Ratio IC50 in series [3] is 31.9; in series [8] it was 10.7. Further, the inhibition result in series [4] and in [6] was “Active” in each case. The inhibition entry in [5] was “inactive”. Besides, the result in series [7], in [9] and in series [16] was Active. Further, the 50% inhibitory concentration (IC50) in series [10] came to 27.1 nM; in series [11], 0.85 nM; in series [12], 9.06 nM. The result in [13] and in [15] was inactive. For the same compound, the inhibition entry in [14] was “Dose-dependent effect”. For the same compound, the figures for the Activity entry in [17] and in series [19] were “Non-toxic” and “Dose-dependent effect”, respectively. Besides, in series [18], the K was 0.0212 min⁻¹. The same compound registered a half-life in series [1] of 32.5 min.
With `NC(=O)[C@H](Cc1ccccc1)NC(=O)[C@H](Cc1ccccc1)NC(=O)[C@@H]1CN(C(=O)[C@@H](N)Cc2ccc(O)cc2)C[C@H]1c1ccccc1` (mixture of isomers), the Ratio IC50 in series [3] and in [8] was over 1000 throughout. The Activity entry in series [20] and in [21] was “Toxic” in each case. The outcome in [9] and in series [22] was inactive. The IC50 in [10] is over 1000 nM; in series [11] it was 2.91 nM; in [12], over 1000 nM. In addition, in series [23], the inhibition entry was “inactive”. The K in series [18] was found to be 0.018 min⁻¹. In series [1], this compound had a half-life of 38.3 min.
On to `COC(=O)/C=C/C(=O)N[C@@H]1CC[C@@]2(O)[C@H]3Cc4ccc(O)c5c4[C@@]2(CCN3CC2CC2)[C@H]1O5`, for which the inhibition entry in [2] is “inactive”.
